Calls of active or inactive are those of the source. The rule behind the calls is not given here.

The target in assay [1] is T1, Caspase-3 (Homo sapiens) (UniProt P42574).
T1 sequence (whole entry): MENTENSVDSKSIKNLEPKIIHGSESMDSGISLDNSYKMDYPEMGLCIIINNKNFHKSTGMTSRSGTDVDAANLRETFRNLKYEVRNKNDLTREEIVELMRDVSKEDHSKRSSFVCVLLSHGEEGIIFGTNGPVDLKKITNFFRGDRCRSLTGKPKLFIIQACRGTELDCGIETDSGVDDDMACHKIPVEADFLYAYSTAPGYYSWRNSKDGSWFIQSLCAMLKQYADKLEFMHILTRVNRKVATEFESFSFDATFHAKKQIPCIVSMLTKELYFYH
Kind of assay: Second-order inhibition rate of caspase-3 was determined by progress curve method; No inhibition. In outline: (§1)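 Caspases-3, -6 and -8 were assayed in 50 mM HEPES, 100 mM NaCl, 0.1% (w/v) CHAPS, 10% (w/v) sucrose and 10 mM DTT, pH 7.4. Substrate: Cbz-DEVD-AFC or Cbz-DEVD-AMC.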

The target in assay [2] is T2, Caspase-6 (Homo sapiens) (UniProt P55212).
T2 sequence (whole entry): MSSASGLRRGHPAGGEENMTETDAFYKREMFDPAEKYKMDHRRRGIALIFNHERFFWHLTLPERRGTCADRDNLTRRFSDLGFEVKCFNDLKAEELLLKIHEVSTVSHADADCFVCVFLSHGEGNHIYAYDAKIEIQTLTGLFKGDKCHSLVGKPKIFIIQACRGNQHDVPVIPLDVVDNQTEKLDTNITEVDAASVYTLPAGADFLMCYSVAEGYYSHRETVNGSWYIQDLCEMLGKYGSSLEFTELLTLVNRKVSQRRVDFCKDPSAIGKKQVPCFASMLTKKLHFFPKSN
In words: Second-order inhibition rate of caspase-6 was determined by progress curve method; No inhibition. In outline:
as §1

The target of assay [3] is Caspase-8 (Homo sapiens) (UniProt Q14790). In words: Second-order inhibition rate of caspase-8 was determined by progress curve method; No inhibition. In outline: as §1
Assay [4] addresses T3, Caspase-1 (Homo sapiens) (UniProt P29466).
T3 sequence (whole entry): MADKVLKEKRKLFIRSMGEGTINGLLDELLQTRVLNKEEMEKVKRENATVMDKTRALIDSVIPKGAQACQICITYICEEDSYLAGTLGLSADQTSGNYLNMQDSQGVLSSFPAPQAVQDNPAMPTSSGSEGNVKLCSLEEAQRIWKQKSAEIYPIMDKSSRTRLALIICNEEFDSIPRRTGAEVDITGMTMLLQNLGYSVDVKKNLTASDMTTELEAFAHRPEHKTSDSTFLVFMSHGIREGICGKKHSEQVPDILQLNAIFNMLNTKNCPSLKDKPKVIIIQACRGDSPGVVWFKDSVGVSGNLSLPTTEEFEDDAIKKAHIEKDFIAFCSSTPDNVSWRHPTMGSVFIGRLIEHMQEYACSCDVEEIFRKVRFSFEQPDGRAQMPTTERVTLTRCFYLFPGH
Kind of assay: Second-order inhibition rate of caspase-1 was determined by progress curve method. Summed up:
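Caspase-1 assay buffer: 100 mM HEPES, 0.5 mM EDTA, 20% (v/v) glycerol, 5 mM DTT, pH 7.5. Substrate: Ac-YVAD-AMC.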

Assay [5] has as its target T1, Caspase-3 (Homo sapiens). In words: Second-order inhibition rate of caspase-3 was determined by progress curve method. In outline: as §1
The target in assay [6] is T2, Caspase-6 (Homo sapiens). Kind of assay: Second-order inhibition rate of caspase-6 was determined by progress curve method. In outline: as §1
The target in assay [7] is Cathepsin D (Homo sapiens) (UniProt P07339). In words: Tested for inhibition of human cathepsin D by the compound; NI = No Inhibition.
Assay [8] deals with Caspase-8 (Homo sapiens) (UniProt Q14790). In words: Second-order inhibition rate of caspase-8 was determined by progress curve method. Summed up: as §1
The target of assay [9] is Cathepsin B (Homo sapiens) (UniProt P07858). Kind of assay: Tested for inhibition of cathepsin B by the compound; NI = No Inhibition.
The target of assay [10] is Granzyme B (Homo sapiens) (UniProt P10144). In words: Tested for inhibition of granzyme B by the compound.
Assay [11] addresses Pepsin A (Sus scrofa) (UniProt P00791). In words: Tested for inhibition of porcine pepsin by the compound; NI = No Inhibition.
Assay [12] has as its target Plasmepsin II (Plasmodium falciparum) (UniProt P46925). Kind of assay: Inhibition of plasmepsin-2 from Plasmodium falciparum; NI = No Inhibition.
For assay [13], the target named is Human immunodeficiency virus type 1 protease (Human immunodeficiency virus 1) (UniProt Q72874). Kind of assay: Tested for inhibition of HIV-1 protease by the compound; NI = No Inhibition.
Assay [14] relates to Cathepsin B. In words: Tested for inhibition of cathepsin B by the compound; NI = No Inhibition.
Assay [15] deals with T4, Papain (Carica papaya) (UniProt P00784).
T4 sequence (whole entry): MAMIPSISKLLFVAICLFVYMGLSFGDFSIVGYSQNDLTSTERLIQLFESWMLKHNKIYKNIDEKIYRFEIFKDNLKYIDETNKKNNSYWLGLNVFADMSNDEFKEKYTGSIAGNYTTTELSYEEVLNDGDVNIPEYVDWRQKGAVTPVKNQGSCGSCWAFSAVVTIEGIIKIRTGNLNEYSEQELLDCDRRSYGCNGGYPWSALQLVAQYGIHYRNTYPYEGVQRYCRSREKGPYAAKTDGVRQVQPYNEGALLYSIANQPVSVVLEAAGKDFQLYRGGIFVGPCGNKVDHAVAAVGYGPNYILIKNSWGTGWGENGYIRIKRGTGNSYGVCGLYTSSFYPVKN
Kind of assay: Tested for inhibition of papain by the compound; NI = No Inhibition.

Assay [16] is described as follows: Tested for inhibition of chymotrypsinogen by the compound; NI = No Inhibition.
A short description of assay [17]: Tested for inhibition of chymotrypsinogen by the compound; ND = Not determined.
Assay [18] concerns the target Granzyme B (Homo sapiens) (UniProt P10144). In words: Tested for inhibition of granzyme B by the compound; NI = No Inhibition.
Assay [19] has as its target Cathepsin B (Homo sapiens) (UniProt P07858). In words: Tested for inhibition of cathepsin B by the compound.

Chain of Caspase-8 (Homo sapiens) (Q14790 217-374 limits assumed): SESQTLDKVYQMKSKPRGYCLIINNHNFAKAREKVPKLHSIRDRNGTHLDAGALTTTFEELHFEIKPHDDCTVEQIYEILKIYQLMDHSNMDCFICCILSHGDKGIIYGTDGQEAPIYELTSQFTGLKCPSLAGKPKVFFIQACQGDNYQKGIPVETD
Chain of Caspase-8 (Homo sapiens) (Q14790 385-479 limits assumed): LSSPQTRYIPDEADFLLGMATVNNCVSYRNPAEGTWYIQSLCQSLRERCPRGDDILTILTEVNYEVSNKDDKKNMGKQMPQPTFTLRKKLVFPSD
Chain of Granzyme B (Homo sapiens) (P10144 whole entry): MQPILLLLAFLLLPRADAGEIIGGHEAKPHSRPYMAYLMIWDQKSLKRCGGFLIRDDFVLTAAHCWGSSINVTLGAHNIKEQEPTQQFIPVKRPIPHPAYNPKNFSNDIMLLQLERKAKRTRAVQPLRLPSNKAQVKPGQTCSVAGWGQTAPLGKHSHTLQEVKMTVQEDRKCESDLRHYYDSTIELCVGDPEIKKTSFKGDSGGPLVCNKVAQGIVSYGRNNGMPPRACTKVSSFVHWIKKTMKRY
Chain of Cathepsin D (Homo sapiens) (P07339 65-162 limits assumed): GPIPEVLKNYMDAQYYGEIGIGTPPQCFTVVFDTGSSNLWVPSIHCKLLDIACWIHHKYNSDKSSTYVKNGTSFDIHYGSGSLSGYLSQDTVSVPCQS
Chain of Cathepsin D (Homo sapiens) (P07339 169-412 limits assumed): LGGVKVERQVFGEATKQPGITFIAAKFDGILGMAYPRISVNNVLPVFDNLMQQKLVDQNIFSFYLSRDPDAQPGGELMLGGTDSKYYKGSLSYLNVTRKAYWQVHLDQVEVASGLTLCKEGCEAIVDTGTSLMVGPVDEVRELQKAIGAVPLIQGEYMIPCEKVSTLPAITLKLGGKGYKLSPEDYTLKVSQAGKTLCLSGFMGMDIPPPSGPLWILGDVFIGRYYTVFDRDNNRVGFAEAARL
Chain of Plasmepsin II (Plasmodium falciparum) (P46925 125-453 limits assumed): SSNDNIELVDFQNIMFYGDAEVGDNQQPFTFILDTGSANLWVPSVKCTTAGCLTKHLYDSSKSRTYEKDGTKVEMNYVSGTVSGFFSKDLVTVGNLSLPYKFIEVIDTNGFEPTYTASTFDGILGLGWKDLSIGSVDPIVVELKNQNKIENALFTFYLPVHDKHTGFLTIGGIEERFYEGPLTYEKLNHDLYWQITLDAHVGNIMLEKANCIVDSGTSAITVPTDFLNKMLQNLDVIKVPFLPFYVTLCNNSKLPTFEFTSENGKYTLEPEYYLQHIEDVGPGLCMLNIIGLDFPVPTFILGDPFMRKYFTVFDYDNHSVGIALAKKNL
Chain of Pepsin A (Sus scrofa) (P00791 60-385 limits assumed): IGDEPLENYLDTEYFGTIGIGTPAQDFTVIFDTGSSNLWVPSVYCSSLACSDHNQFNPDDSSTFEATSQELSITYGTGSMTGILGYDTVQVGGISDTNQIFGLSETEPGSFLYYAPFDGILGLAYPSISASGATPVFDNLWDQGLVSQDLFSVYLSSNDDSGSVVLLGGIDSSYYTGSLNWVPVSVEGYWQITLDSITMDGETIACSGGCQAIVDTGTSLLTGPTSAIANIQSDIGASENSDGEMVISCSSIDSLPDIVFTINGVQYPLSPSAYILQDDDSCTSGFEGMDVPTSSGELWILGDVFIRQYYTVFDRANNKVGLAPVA

For the compound `CC(C)[C@H](NC(=O)CCc1ccccc1)C(=O)N[C@@H](C)C(=O)NN(CC(=O)O)C(=O)[C@@H]1O[C@H]1C(=O)NCc1ccccc1`, the k2 result in assay [1], in [2] and in assay [3] was “inactive” each time. The same compound yielded a k2 in assay [4] of 1630 M⁻¹ s⁻¹.

As to `CC(C)[C@H](NC(=O)CCc1ccccc1)C(=O)N[C@@H](C)C(=O)NN(CC(=O)O)C(=O)[C@@H]1O[C@H]1C(=O)N[C@@H](C)C(=O)NCc1ccccc1`, the k2 result in [1], in assay [2] and in [3] was “inactive” in each case. In addition, the k2 in assay [4] amounted to 270 M⁻¹ s⁻¹.

On to `CCOC(=O)[C@H]1O[C@@H]1C(=O)N(CC(=O)O)NC(=O)[C@@H](NC(=O)[C@H](CCC(=O)O)NC(=O)[C@@H](NC(=O)OCc1ccccc1)[C@@H](C)CC)[C@@H](C)O`, for which the k2 worked out at 4080 M⁻¹ s⁻¹ in [5], 45800 M⁻¹ s⁻¹ in assay [6], 52800 M⁻¹ s⁻¹ in assay [8] and 12400 M⁻¹ s⁻¹ in assay [4]. Further, the “k obs / 1” value in assay [7], in [9], in [11], in assay [12], in assay [13] and in assay [14] was “inactive” throughout. Further, the k obs / 1 in assay [10] is 0.65 M⁻¹ s⁻¹.

With `CC(C)[C@H](NC(=O)CCc1ccccc1)C(=O)N[C@@H](C)C(=O)NN(CC(=O)O)C(=O)[C@@H]1O[C@H]1C(=O)NCCc1ccccc1`, the k2 entry in [1], in [2] and in [3] was “inactive” in each case. For the same compound, the k2 in [4] was determined as 950 M⁻¹ s⁻¹.

For the compound `CCOC(=O)[C@@H]1O[C@H]1C(=O)N(CC(=O)O)NC(=O)[C@@H](NC(=O)C(CCC(=O)O)NC(=O)[C@H](CC(C)C)NC(=O)OCc1ccccc1)[C@@H](C)O` (some centres not stated), the k2 came to 3250 M⁻¹ s⁻¹ in [5], 4390 M⁻¹ s⁻¹ in assay [6], 34700 M⁻¹ s⁻¹ in assay [8] and 19600 M⁻¹ s⁻¹ in [4]. Moreover, the “k obs / 1” value in [9], in assay [15] and in [14] was “inactive” throughout. Besides, the k obs / 1 in assay [16] was determined as 15 M⁻¹ s⁻¹.

Turning to `CCOC(=O)[C@H]1O[C@@H]1C(=O)N(CC(=O)O)NC(=O)[C@@H](NC(=O)[C@H](CCC(=O)O)NC(=O)OCc1ccccc1)C(C)C`, the k2 turned out to be 50500 M⁻¹ s⁻¹ in assay [5], 4180 M⁻¹ s⁻¹ in [6], 195000 M⁻¹ s⁻¹ in [8] and 58500 M⁻¹ s⁻¹ in assay [4]. For the same compound, the “k obs / 1” value in assay [7], in assay [11], in assay [12] and in [13] was “inactive” throughout. The k obs / 1 in assay [17] was found to be 86 M⁻¹ s⁻¹.

Consider `CCOC(=O)[C@H]1O[C@@H]1C(=O)N(CC(=O)O)NC(=O)[C@@H](NC(=O)C(CCC(=O)O)NC(=O)[C@H](CC(C)C)NC(=O)OCc1ccccc1)[C@@H](C)O` (some centres not stated), for which the k2 in assay [5] was determined as 3210 M⁻¹ s⁻¹; in [6], 8620 M⁻¹ s⁻¹; in [8], 61200 M⁻¹ s⁻¹; in [4] it was 25700 M⁻¹ s⁻¹. The “k obs / 1” value in [7], in assay [9], in assay [18], in assay [11], in assay [15] and in assay [12] was “inactive” in each case. The “k obs / 1” value in assay [13] and in assay [14] was “inactive” each time. The k obs / 1 in [16] came out at 36 M⁻¹ s⁻¹.

Consider `CCOC(=O)[C@@H]1O[C@H]1C(=O)N(CC(=O)O)NC(=O)[C@H](C)NC(=O)[C@@H](NC(=O)CCc1ccccc1)C(C)C`, for which the k2 result in assay [1], in assay [2] and in [3] was “inactive” in each case. The k2 in [4] stood at 6290 M⁻¹ s⁻¹.

As for `CC(C)[C@H](NC(=O)CCc1ccccc1)C(=O)N[C@@H](C)C(=O)NN(CC(=O)O)C(=O)[C@H]1O[C@@H]1CCc1ccccc1`, the k2 in assay [4] came to 300 M⁻¹ s⁻¹. Moreover, the “k obs / 1” value in assay [9], in assay [15], in [14] and in assay [16] was “inactive” in each case.

As for `CCOC(=O)[C@H]1O[C@@H]1C(=O)N(CC(=O)O)NC(=O)[C@@H](NC(=O)[C@H](CCC(=O)O)NC(=O)[C@H](CC(=O)O)NC(=O)OCc1ccccc1)C(C)C`, the k2 in assay [5] was 1.07e+06 M⁻¹ s⁻¹; in assay [6] it was 5440 M⁻¹ s⁻¹; in [8], 95500 M⁻¹ s⁻¹; in assay [4], 11800 M⁻¹ s⁻¹. For the same compound, the “k obs / 1” value in [9], in assay [15] and in [14] was “inactive” each time. The k obs / 1 is < 0.1 M⁻¹ s⁻¹ in [10] and 46 M⁻¹ s⁻¹ in [16].

For `CC(C)[C@H](NC(=O)CCc1ccccc1)C(=O)N[C@@H](C)C(=O)NN(CC(=O)O)C(=O)[C@@H]1O[C@H]1C(=O)NCC(O)c1ccccc1` (some centres not stated), the k2 result in assay [1], in assay [2] and in [3] was “inactive” each time. Also, the k2 in assay [4] is 400 M⁻¹ s⁻¹.

In the case of `CC(C)[C@H](NC(=O)CCc1ccccc1)C(=O)N[C@@H](C)C(=O)NN(CC(=O)O)C(=O)[C@H]1O[C@@H]1C(=O)OCc1ccccc1` (stereo in doubt; 23d(S,S)), the k2 in assay [5] came to 1470 M⁻¹ s⁻¹; in assay [6] it was 165 M⁻¹ s⁻¹; in assay [8], 1560 M⁻¹ s⁻¹; in assay [4], 52100 M⁻¹ s⁻¹. Further, the “k obs / 1” value in assay [7], in assay [11], in [12] and in assay [13] was “inactive” each time. Moreover, the k obs / 1 is < 10 M⁻¹ s⁻¹ in assay [19] and < 0.3 M⁻¹ s⁻¹ in assay [10].

For the compound `CCOC(=O)[C@@H]1O[C@H]1C(=O)N(CC(=O)O)NC(=O)[C@@H](NC(=O)C(CCC(=O)O)NC(=O)[C@H](CC(=O)O)NC(=O)OCc1ccccc1)C(C)C` (some centres not stated), the k2 stood at 464000 M⁻¹ s⁻¹ in assay [5], 475 M⁻¹ s⁻¹ in assay [6], 785 M⁻¹ s⁻¹ in assay [8] and 4320 M⁻¹ s⁻¹ in assay [4]. For the same compound, the “k obs / 1” value in assay [7], in assay [9], in assay [11], in assay [15], in [12] and in assay [13] was “inactive” in each case. Further, the “k obs / 1” value in assay [14] and in assay [16] was “inactive” each time. Further, the k obs / 1 in assay [10] is < 0.1 M⁻¹ s⁻¹.

As to `CC(C)[C@H](NC(=O)CCc1ccccc1)C(=O)N[C@@H](C)C(=O)NN(CC(=O)O)C(=O)[C@@H]1O[C@H]1C(=O)N[C@@H](Cc1ccccc1)C(N)=O`, the k2 entry in assay [1], in assay [2] and in assay [3] was “inactive” in each case. For the same compound, the k2 in assay [4] stood at 330 M⁻¹ s⁻¹.

These data come from ChEMBL document CHEMBL1149106, “Design, synthesis, and evaluation of aza-peptide epoxides as selective and potent inhibitors of caspases-1, -3, -6, and -8” (J Med Chem, 2004).
